Experiment [1] addresses T1, Adenosine receptor A3 (Homo sapiens) (UniProt P0DMS8).
T1 sequence (whole entry): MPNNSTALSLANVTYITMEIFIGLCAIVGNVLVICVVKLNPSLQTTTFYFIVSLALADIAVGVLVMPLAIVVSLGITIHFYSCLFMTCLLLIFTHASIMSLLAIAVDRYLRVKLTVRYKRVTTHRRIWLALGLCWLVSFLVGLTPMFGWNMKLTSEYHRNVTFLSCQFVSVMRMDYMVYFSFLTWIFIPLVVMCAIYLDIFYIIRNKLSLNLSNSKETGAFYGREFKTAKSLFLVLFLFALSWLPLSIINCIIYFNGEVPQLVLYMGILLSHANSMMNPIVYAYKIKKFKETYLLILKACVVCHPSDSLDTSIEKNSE
In words: Antagonist activity at human adenosine A3 receptor expressed in human HeLa cells assessed as inhibition of forskolin-stimulated cAMP production by enzyme immunoassay. It is filed as functional, cell-based. A digest of the protocol: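 Intact cells expressing hA3AR were stimulated with 10 μM forskolin, and receptor activation was induced with 0.1 μM NECA. Antagonist concentration-response curves were run against the NECA-induced cAMP decrease, with cAMP measured by enzyme immunoassay. K_B was derived from IC50, agonist concentration, agonist EC50 and curve slope. Data are mean ± SEM of two separate experiments.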
In general terms: Changes in cAMP serve as a functional read-out for many G protein-coupled receptors.

Experiment [2] deals with T2, Adenosine receptor A3 (Homo sapiens, UniProt P0DMS8).
T2 sequence (P0DMS8 whole entry): T1 sequence (whole entry)
In words: Displacement of [3H]NECA from human adenosine A3 receptor expressed in human HeLa cells by liquid scintillation counting. The class given is cell-based. Particulars: read-out: Ki. A digest of the protocol: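 HeLa membranes (90 μg) carrying hA3AR were incubated with [3H]NECA (30 nM) at 25 °C for 180 min, with six concentrations from 0.1 nM to 1 μM. Nonspecific binding was defined with 100 μM R-PIA. Filters were washed six times and counted by scintillation.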
On the technique in general: Displacement assays read how much labelled ligand stays bound in the presence of the test substance.

In experiment [3] the target is T3, Adenosine receptor A1 (Homo sapiens) (UniProt P30542).
T3 sequence (whole entry): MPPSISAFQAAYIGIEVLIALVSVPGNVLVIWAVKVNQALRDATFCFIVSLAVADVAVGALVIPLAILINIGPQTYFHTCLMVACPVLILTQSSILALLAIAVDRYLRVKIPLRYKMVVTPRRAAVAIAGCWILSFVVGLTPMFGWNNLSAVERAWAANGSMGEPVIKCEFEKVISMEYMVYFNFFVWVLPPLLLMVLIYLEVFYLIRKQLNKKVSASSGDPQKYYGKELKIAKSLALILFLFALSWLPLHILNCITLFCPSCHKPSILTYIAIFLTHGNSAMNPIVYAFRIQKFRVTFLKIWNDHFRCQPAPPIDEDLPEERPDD
In words: Displacement of [3H]DPCPX from human adenosine A1 receptor expressed in CHO cells at 0.1 uM by liquid scintillation counting. The class given is cell-based. A digest of the protocol: (§1)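 Transfected CHO cell membranes (15 μg) were incubated with [3H]DPCPX at 25 °C for 60 min, with six test concentrations from 0.1 nM to 1 μM. Nonspecific binding was defined with 10 μM R-PIA. Filters were washed four times with ice-cold buffer before scintillation counting. Ki (Cheng–Prusoff) is mean ± SEM, n=3; % displacement at 0.1 μM is n=2.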

Experiment [4] addresses T4, Adenosine receptor A2a (Homo sapiens, UniProt P29274). In words: Displacement of [3H][…] from human adenosine A2A receptor expressed in human HeLa cells at 0.1 uM by liquid scintillation counting. It is filed as cell-based. The gist of the method:
(§2)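 Nonspecific binding was defined with 50 μM NECA. Filters were washed four times with ice-cold buffer, then counted by scintillation. Ki (Cheng–Prusoff) is mean ± SEM, n=3; % displacement at 0.1 μM is n=2.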

In experiment [5] the target is T5, Adenosine receptor A2b (Homo sapiens) (UniProt P29275).
T5 sequence (whole entry): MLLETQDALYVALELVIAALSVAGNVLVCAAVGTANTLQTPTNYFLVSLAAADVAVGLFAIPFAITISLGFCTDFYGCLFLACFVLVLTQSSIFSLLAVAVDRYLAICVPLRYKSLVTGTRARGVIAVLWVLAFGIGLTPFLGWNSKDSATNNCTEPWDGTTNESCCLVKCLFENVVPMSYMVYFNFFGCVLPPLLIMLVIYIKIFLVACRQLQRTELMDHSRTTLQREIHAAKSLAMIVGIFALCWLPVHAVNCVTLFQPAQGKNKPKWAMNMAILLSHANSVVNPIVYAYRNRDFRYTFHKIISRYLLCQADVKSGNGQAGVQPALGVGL
In words: Displacement of [3H]DPCPX from human adenosine A2B receptor expressed in HEK293 cells at 0.1 uM by liquid scintillation counting. The class given is cell-based. The gist of the method:
(§3)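 HEK-293 membranes (18 μg) were incubated with [3H]DPCPX (35 nM) at 25 °C for 30 min, with six concentrations from 0.1 nM to 1 μM. Nonspecific binding was defined with 400 μM NECA. Filters were washed six times with ice-cold buffer and counted by scintillation. Ki (Cheng–Prusoff) is mean ± SEM, n=3; % displacement at 0.1 μM is n=2.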

In experiment [6] the target is T4, Adenosine receptor A2a. In words: Displacement of [3H][…] from human adenosine A2A receptor expressed in human HeLa cells by liquid scintillation counting. The class given is cell-based. The gist of the method: as §2
The target in experiment [7] is T6, Adenosine receptor A1 (Homo sapiens, UniProt P30542).
T6 sequence (P30542 whole entry): T3 sequence (whole entry)
The experiment in a line: Displacement of [3H]DPCPX from human adenosine A1 receptor expressed in CHO cells by liquid scintillation counting. It is filed as cell-based. The gist of the method:
as §1

Experiment [8] has as its target T7, Adenosine receptor A2b (Homo sapiens, UniProt P29275).
T7 sequence (P29275 whole entry): T5 sequence (whole entry)
The experiment in a line: Displacement of [3H]DPCPX from human adenosine A2B receptor expressed in HEK293 cells by liquid scintillation counting. It is filed as cell-based. The gist of the method: as §3

Experiment [9] deals with T5, Adenosine receptor A2b (Homo sapiens). The experiment in a line: Displacement of [3H]DPCPX from human adenosine A2B receptor expressed in HEK293 cells at 1 uM by liquid scintillation counting. It is filed as cell-based.
In experiment [10] the target is T1, Adenosine receptor A3 (Homo sapiens). In words: Displacement of [3H]NECA from human adenosine A3 receptor expressed in human HeLa cells at 1 uM by liquid scintillation counting. It is filed as cell-based.
In experiment [11] the target is T4, Adenosine receptor A2a. The experiment in a line: Displacement of [3H][…] from human adenosine A2A receptor expressed in human HeLa cells at 1 uM by liquid scintillation counting. It is filed as cell-based.
Experiment [12] addresses T1, Adenosine receptor A3 (Homo sapiens). In words: Displacement of [3H]NECA from human adenosine A3 receptor expressed in human HeLa cells at 0.1 uM by liquid scintillation counting. The class given is cell-based. A digest of the protocol:
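HeLa membranes (90 μg) carrying hA3AR were incubated with [3H]NECA (30 nM) at 25 °C for 180 min, with six concentrations from 0.1 nM to 1 μM. Nonspecific binding was defined with 100 μM R-PIA. Filters were washed six times and counted by scintillation. Ki (Cheng–Prusoff) is mean ± SEM, n=3; % displacement at 0.1 μM is n=2.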

As a reminder, the Kb is the affinity of an antagonist, worked out from how it opposes an agonist. Usually Ki stands for a measure of affinity in units of concentration, obtained from inhibition or displacement. In general, inhibition refers to how much of the control response was suppressed. A lower inhibition goes with a response near the control.

SMILES strings stand for the structures.

T4 sequence (P29274 whole entry): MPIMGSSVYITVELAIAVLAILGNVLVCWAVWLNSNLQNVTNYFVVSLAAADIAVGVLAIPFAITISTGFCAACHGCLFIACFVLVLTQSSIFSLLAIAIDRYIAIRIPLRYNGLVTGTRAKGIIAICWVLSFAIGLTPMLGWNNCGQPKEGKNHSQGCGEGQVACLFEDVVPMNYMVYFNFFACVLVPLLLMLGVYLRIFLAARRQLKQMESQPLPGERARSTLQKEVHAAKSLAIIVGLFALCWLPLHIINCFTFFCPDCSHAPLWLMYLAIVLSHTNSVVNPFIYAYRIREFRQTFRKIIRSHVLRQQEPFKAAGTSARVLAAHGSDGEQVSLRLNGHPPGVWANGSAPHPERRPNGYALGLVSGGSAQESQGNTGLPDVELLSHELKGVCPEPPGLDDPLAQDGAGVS

Consider `CCC(=O)Nc1cc(-c2ccc(Cl)cc2)nc(-c2ccc(Cl)cc2)n1`, for which the antagonist dissociation constant (Kb) in experiment [1] turned out to be 0.00388 µM. In experiment [2], the Ki is 0.0253 µM. The inhibition in [3] amounted to 16%; in experiment [4] it was 20%; in experiment [5] it was 3%.
`COc1ccc(-c2cc(NC(C)=O)nc(-c3ccc(OC)cc3OC)n2)c(OC)c1`: the antagonist dissociation constant (Kb) in [1] came to 0.00385 µM. For the same compound, in experiment [2], the inhibitory constant (Ki) is 0.0054 µM. Further, the inhibition was found to be 1% in experiment [3], 6% in [4] and 2% in experiment [5].
As for `CCC(=O)Nc1cc(-c2ccoc2)nc(-c2ccoc2)n1`, the Ki stood at 0.0828 µM in [6], 0.0126 µM in experiment [2], 0.132 µM in experiment [7] and 0.049 µM in [8].
For the compound `CCC(=O)Nc1cc(-c2ccc(OC)cc2)nc(-c2ccc(OC)cc2)n1`, the Kb in [1] worked out at 0.0014 µM. The inhibition constant Ki in [2] came out at 0.0036 µM. Moreover, the figures for the inhibition in experiment [3], in [4] and in experiment [5] were 8%, 1% and 3%, respectively.
Consider `CC(=O)Nc1cc(-c2ccc(C)cc2)nc(-c2ccc(C)cc2)n1`, for which the antagonist dissociation constant (Kb) in experiment [1] stood at 0.00356 µM. Moreover, the Ki in experiment [2] amounted to 0.0044 µM. Further, the inhibition in [3] amounted to 2%; in experiment [4] it was 8%; in [5], 2%.
On to `CCC(=O)Nc1nc(-c2ccsc2)cc(-c2ccsc2)n1`, for which the Ki in [6] came out at 1.89 µM; in [2], 1.28 µM; in experiment [7], 0.367 µM; in [8], 3.25 µM.
In the case of `CCC(=O)Nc1nc(-c2ccc(SC)cc2)cc(-c2ccc(SC)cc2)n1`, the inhibition constant Ki in [6] is 0.183 µM; in experiment [2] it was 4.43 µM; in experiment [7], 0.505 µM; in experiment [8], 0.374 µM.
As for `CCC(=O)Nc1cc(-c2ccco2)nc(-c2ccco2)n1`, the inhibition constant Ki in experiment [6] amounted to 0.0064 µM; in experiment [2] it was 0.0062 µM; in [7] it was 0.0155 µM; in experiment [8], 0.0205 µM.
Regarding `CC(C)(C)CC(=O)Nc1cc(-c2ccccc2)nc(-c2ccccc2)n1`, the inhibition in [9] stood at 4%; in experiment [10] it was 39%; in experiment [11], 32%.
Turning to `CCCC(=O)Nc1nc(-c2ccccc2)cc(-c2ccccc2)n1`, the inhibition is 54% in experiment [9]; 38% in experiment [10]; 7% in experiment [11]; 17% in experiment [12]; 3% in [4]; 14% in experiment [5].
Turning to `CCC(=O)Nc1cc(-c2ccc3c(c2)OCO3)nc(-c2ccc3c(c2)OCO3)n1`, the Ki in experiment [6] stood at 2.54 µM; in experiment [2] it was 0.0145 µM; in experiment [7], 0.00528 µM; in experiment [8], 1.67 µM.
The corresponding values for `CCC(=O)Nc1nc(-c2ccccc2)cc(-c2ccccc2)n1` are 0.554 µM, 0.531 µM, 0.0313 µM and 0.0425 µM.
For the compound `CC(C)C(=O)Nc1nc(-c2ccccc2)cc(-c2ccccc2)n1`, the inhibition was 79% in experiment [9], 45% in experiment [10] and 44% in experiment [11].
Regarding `CCC(=O)Nc1nc(-c2ccccc2F)cc(-c2ccccc2F)n1`, the Ki in [6] is 0.424 µM; in experiment [2], 0.279 µM; in experiment [7], 0.0482 µM; in experiment [8] it was 0.307 µM.
As for `CCCC(=O)Nc1cc(-c2ccc(OC)cc2)nc(-c2ccc(OC)cc2)n1`, the antagonist dissociation constant (Kb) in [1] was determined as 0.00157 µM. Besides, in experiment [2], the Ki was found to be 0.011 µM. Further, the values for the inhibition in [3], in [4] and in experiment [5] were 8%, 4% and 1%, respectively.
On to `CC(=O)Nc1cc(-c2ccco2)nc(-c2ccco2)n1`, for which the Ki amounted to 0.0081 µM in [6], 0.003 µM in experiment [2], 0.0407 µM in experiment [7] and 0.012 µM in experiment [8].
Consider `CCCC(=O)Nc1cc(-c2ccco2)nc(-c2ccco2)n1`, for which the Ki came to 0.0057 µM in [6], 0.0099 µM in [2], 0.0078 µM in [7] and 0.0164 µM in experiment [8].
`O=C(Nc1nc(-c2ccccc2)cc(-c2ccccc2)n1)C1CCCC1`: the Ki in [6] stood at 0.196 µM; in [2], 0.17 µM; in [7], 0.00214 µM. Besides, the inhibition in [9] came to 52%.

The values are drawn from ChEMBL document CHEMBL1649418, “Pyrimidine derivatives as potent and selective A3 adenosine receptor antagonists” (J Med Chem, 2011).
